Source: ChEMBL document CHEMBL4513216, “Probing the Open Global Health Chemical Diversity Library for Multistage-Active Starting Points for Next-Generation Antimalarials” (ACS Infect Dis, 2020)

Experiment: Toxicity liver stage against HepG2, at 10uM
Assay type: cell-based
Design: test concentration 10 uM, cell line HepG2-A16-CD81EGFP
Details: human, HepG2-A16-CD81EGFP cells; read-out: INHIBITION
Outline: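 Uninfected HepG2-A16-CD81EGFP cells, 3 × 10^3 per well, 1536-well, plated on prespotted compound at 10 μM final, parasite-free screening media added to match infected plates; puromycin 10 μM positive, DMSO 0.5% negative; run in parallel with 48 h PbLuc assay at 37 °C, 5% CO2; viability by CellTiter-Glo luminescence, normalized to controls.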

Compound | cytotoxicity at 10 µM [%]
COc1ccccc1-n1c(C)cc(CNC(=O)NC(C)C)c1C | 3.49
O=C(c1nc(Cc2c[nH]c3ccccc23)no1)N1CCCC1 | 7.76
Cc1nc(C)n(CC2CN(S(C)(=O)=O)Cc3nccn3C2)n1 (stereo not given) | -140
COCC1CN(Cc2cccc(C#N)c2)Cc2nccn2C1 (stereo not given) | -141
COc1cccc2c1ccn2CCC(=O)N1CCC(C(=O)O)CC1 | 7.08
CC(=O)N1CCC2(CC1)CC(C(C)C)=NO2 | 8.74
O=C(CCc1ccco1)NS(=O)(=O)N1CCOc2ccccc21 | 6.07
COc1ccccc1NC(=O)c1ccc(C)n1C | 1.42
Cc1cnn(CCNCC(=O)N2CCN(c3ncccn3)CC2)c1 | -0.0264
CC(Nc1ccc(C#N)cc1F)c1cccc(S(N)(=O)=O)c1 (stereo not given) | -3.86
Cc1cc(NC(=O)CNc2cccc(OC(F)F)c2C)n(C)n1 | 9.47
N#Cc1ccc(NCCC(=O)N2CCCc3ccccc32)nc1 | -1.33
CCOc1cc(Cl)ccc1CNC(=O)N(C)CC(C)(C)O | -0.538
O=C1CCN(C(=O)C2(c3ccc(F)cc3)CCCC2)CCN1 | -8.27
CCOCC(=O)NC1(c2nc(C)cs2)CCCC1 | -12.7
Cc1cccc(NC(=O)[C@@H]2CCCN2Cc2ccc(C#N)cc2F)n1 | -5.64
CN1CCC(N(Cc2ccccc2F)C(=O)NCc2ccncc2)CC1 | -2.14
CCC(CC)c1cc(CNC(=O)N2CCN(CC)CC2)on1 | -3.26
COc1ccccc1N1CCN(Cc2nc(C)c(C)o2)CC1 | 13.4
N#CCCN(Cc1ccco1)C(=O)Cc1ccc(-n2cnnn2)cc1 | 3.23
CC(CNCC1(S(C)(=O)=O)CCOCC1)c1ccc(F)cc1 (stereo not given) | -5.06
Cc1ccsc1CNC(=O)c1ccc(N2CCNC2=O)cc1 | 1.79
COc1ccc(C(=O)Nc2cnn(CC(=O)NC3CCCC3)c2)c(O)c1 | -14.8

Compound | cytotoxicity at 10 µM [%]
O=C(O)c1cc2c(nc1-c1ccncc1)CCN(Cc1ccoc1)CC2 | -70.9
COCC(=O)N1CCCC2(CCN(c3cncnc3)C2=O)C1 (stereo not given) | -72.5
c1cnc(NCC2Cn3nnc(-c4ccoc4)c3CO2)nc1 (stereo not given) | -76.1
O=C(c1ccco1)N1CCn2cc(CN3CCCC3)nc2C1 | -78.9
NC(=O)N1CCC2(CC1)CN(c1ncccn1)CCO2 | -75.1
CCNC(=O)c1c2c(N3CCN(C)CC3)ncnc2n2ccccc12 | -74.8
O=C(c1ccnnc1)N1CC[C@H]2C[C@H](c3ccncn3)O[C@@H]2C1 | -71.8
CCOC(=O)CC1CCCCN1C(=O)c1cnc(C)cn1 (stereo not given) | 0.957
CCc1ccc(OCC(=O)N2CCN(CC)CC2)cc1 | 6.15
Cn1ccnc1C1c2nc[nH]c2CCN1Cc1cccnc1 (stereo not given) | 0.0371
Cc1nccn1-c1cccc(C2CCCN2S(=O)(=O)c2cn(C)cn2)n1 (stereo not given) | 7.99
CCCc1n[nH]c(C2CN(C(=O)CCc3cscn3)CCO2)n1 (stereo not given) | -1.63
Cc1cc(NC(=O)CN2CCn3c(nnc3C3CC3)C2)on1 | -9.92
CCn1cc(NC(=O)NCC(O)CN2CCc3ccccc3C2)cn1 (stereo not given) | -4.33
CC(=O)Nc1nc(C(=O)N2CCCC2Cn2cc(C)cn2)cs1 (stereo not given) | 7.07
Cc1n[nH]c(C2CN(C(=O)c3cnc[nH]3)CCO2)n1 (stereo not given) | -0.265
Cc1ncsc1CN1C[C@H](C(=O)N2CCCO2)[C@@H]2CCO[C@@H]2C1 | -11.6
CN(C)C(=O)CO[C@H]1CN(Cc2ccc(F)cc2)[C@@H]2CCCO[C@H]12 | -22.3
CN(C)C(=O)[C@H]1C[C@H]2OCC[C@H]2N(Cc2ccc3ccccc3n2)C1 | -55.9
c1ccc(CN2CCc3ncnc(-c4cccnc4)c3CC2)nc1 | -75.7
Cc1ccc(N2CCO[C@H]3CN(Cc4nccs4)C[C@H]32)nn1 | -94.7
CCCn1nccc1NC(=O)CN1CCCC1c1cccn1C (stereo not given) | -5.76
